Converted amounts (≈) assume the structure as drawn.
Experiments:
Type in all cases: functional
Acinetobacter baumannii [1] = assay: Antimicrobial activity against Acinetobacter baumannii isolate 42 harboring GyrA Ser83-Leu mutation at pH 7.2
Method in brief: (§1)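 Agar dilution MIC on Mueller-Hinton agar. For the acidic condition, HCl was added to bring the agar to pH 5.8 before pouring the antibiotic plates, and the pH was checked after the agar set. The standard condition was pH 7.2. Both drugs' plates were made the same day from fresh medium, and MICs were read at the same time.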

Acinetobacter baumannii [2] = assay: Antimicrobial activity against Acinetobacter baumannii isolate 49 harboring GyrA Ser83-Leu and ParC Ser80-Leu mutation at pH 7.2; method in brief: as §1
Acinetobacter baumannii [3] = assay: Antimicrobial activity against Acinetobacter baumannii isolate 23 harboring GyrA Glu87-Gly mutation at pH 5.8
Method in brief: (§2)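 MIC by agar dilution on Mueller-Hinton agar acidified to pH 5.8 with HCl before antibiotic-containing plates were poured. Agar pH was rechecked once the agar had solidified. Isolates had characterized gyrA/parC genes. Plates for both drugs were made the same day from fresh media, and MICs were read in parallel with the standard-pH set.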

Acinetobacter baumannii [4] = assay: Antimicrobial activity against Acinetobacter baumannii isolate 20 harboring GyrA Ser83-Leu mutation at pH 5.8; method in brief: as §2
Acinetobacter baumannii [5] = assay: Antimicrobial activity against Acinetobacter baumannii isolate 50 harboring GyrA Ser83-Leu and ParC Ser80-Leu mutation at pH 7.2; method in brief: as §1
Acinetobacter baumannii [6] = assay: Antimicrobial activity against Acinetobacter baumannii isolate 38 harboring GyrA Ser83-Leu mutation at pH 5.8; method in brief: as §1
Acinetobacter baumannii [7] = assay: Antimicrobial activity against Acinetobacter baumannii isolate 36 harboring GyrA Ser83-Leu mutation at pH 7.2; method in brief: as §1
Acinetobacter baumannii [8] = assay: Antimicrobial activity against Acinetobacter baumannii isolate 51 harboring GyrA Ser83-Leu and ParC Ser80-Leu mutation at pH 7.2; method in brief: as §1
Acinetobacter baumannii [9] = assay: Antimicrobial activity against Acinetobacter baumannii isolate 12 at pH 7.2
Method in brief: (§3)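 MIC by agar dilution on Mueller-Hinton agar under standard conditions (pH 7.2), against isolates with characterized gyrA/parC genes. Agar pH was checked after solidifying. Plates for both drugs were prepared the same day from freshly made media, and MICs were determined simultaneously with the pH 5.8 set.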

Acinetobacter baumannii [10] = assay: Antimicrobial activity against Acinetobacter baumannii isolate 3 at pH 5.8; method in brief: as §2
Acinetobacter baumannii [11] = assay: Antimicrobial activity against Acinetobacter baumannii isolate 64 harboring GyrA Ser83-Leu and ParC Ser80-Leu mutation at pH 7.2
Method in brief: (§4)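 Agar dilution MIC on Mueller-Hinton agar under standard conditions (pH 7.2). Antibiotic-containing plates were made the same day from freshly prepared medium. Agar pH was checked after solidifying. Both fluoroquinolones were tested simultaneously against A. baumannii isolates with characterized gyrA/parC genes. MICs are in μg/ml.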

Acinetobacter baumannii [12] = assay: Antimicrobial activity against Acinetobacter baumannii isolate 14 at pH 7.2; method in brief: as §3
Acinetobacter baumannii [13] = assay: Antimicrobial activity against Acinetobacter baumannii isolate 28 harboring GyrA Ser83-Leu mutation at pH 7.2; method in brief: as §3
Acinetobacter baumannii [14] = assay: Antimicrobial activity against Acinetobacter baumannii isolate 36 harboring GyrA Ser83-Leu mutation at pH 5.8; method in brief: as §1
Acinetobacter baumannii [15] = assay: Antimicrobial activity against Acinetobacter baumannii isolate 31 harboring GyrA Ser83-Leu mutation at pH 7.2; method in brief: as §3
Acinetobacter baumannii [16] = assay: Antimicrobial activity against Acinetobacter baumannii isolate 19 harboring GyrA Ser83-Leu mutation at pH 7.2; method in brief: as §3
Acinetobacter baumannii [17] = assay: Antimicrobial activity against Acinetobacter baumannii isolate 63 harboring GyrA Ser83-Leu and ParC Glu84-Lys mutation at pH 5.8
Method in brief: (§5)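 Agar dilution MIC on Mueller-Hinton agar acidified to pH 5.8 with HCl before the antibiotic-containing plates were poured. Agar pH was checked after solidifying. Plates were made the same day from fresh medium. Both fluoroquinolones were tested simultaneously against A. baumannii isolates with characterized gyrA/parC genes. MICs are in μg/ml.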

Acinetobacter baumannii [18] = assay: Antimicrobial activity against Acinetobacter baumannii isolate 44 harboring GyrA Ser83-Leu and ParC Glu84-Lys mutation at pH 5.8; method in brief: as §1
Acinetobacter baumannii [19] = assay: Antimicrobial activity against Acinetobacter baumannii isolate 66 harboring GyrA Ser83-Leu mutation at pH 5.8; method in brief: as §5
Acinetobacter baumannii [20] = assay: Antimicrobial activity against Acinetobacter baumannii isolate 7 at pH 7.2; method in brief: as §4
Acinetobacter baumannii [21] = assay: Antimicrobial activity against Acinetobacter baumannii isolate 27 harboring GyrA Ser83-Leu mutation at pH 7.2; method in brief: as §3
Acinetobacter baumannii [22] = assay: Antimicrobial activity against Acinetobacter baumannii isolate 54 harboring GyrA Ser83-Leu and ParC Ser80-Leu mutation at pH 5.8; method in brief: as §1
Acinetobacter baumannii [23] = assay: Antimicrobial activity against Acinetobacter baumannii isolate 2 at pH 7.2; method in brief: as §3
Acinetobacter baumannii [24] = assay: Antimicrobial activity against Acinetobacter baumannii isolate 48 harboring GyrA Ser83-Leu and ParC Ser80-Leu mutation at pH 5.8; method in brief: as §1
Acinetobacter baumannii [25] = assay: Antimicrobial activity against Acinetobacter baumannii isolate 29 harboring GyrA Ser83-Leu mutation at pH 7.2; method in brief: as §3
Acinetobacter baumannii [26] = assay: Antimicrobial activity against Acinetobacter baumannii isolate 22 harboring GyrA Ser83-Leu mutation at pH 7.2; method in brief: as §3
Acinetobacter baumannii [27] = assay: Antimicrobial activity against Acinetobacter baumannii isolate 51 harboring GyrA Ser83-Leu and ParC Ser80-Leu mutation at pH 5.8; method in brief: as §1
Acinetobacter baumannii [28] = assay: Antimicrobial activity against Acinetobacter baumannii isolate 25 harboring GyrA Ser83-Leu mutation at pH 5.8; method in brief: as §2
Acinetobacter baumannii [29] = assay: Antimicrobial activity against Acinetobacter baumannii isolate 10 at pH 7.2; method in brief: as §3
Acinetobacter baumannii [30] = assay: Antimicrobial activity against Acinetobacter baumannii isolate 56 harboring GyrA Ser83-Leu and ParC Ser80-Leu mutation at pH 7.2; method in brief: as §4
Acinetobacter baumannii [31] = assay: Antimicrobial activity against Acinetobacter baumannii isolate 29 harboring GyrA Ser83-Leu mutation at pH 5.8; method in brief: as §2
Acinetobacter baumannii [32] = assay: Antimicrobial activity against Acinetobacter baumannii isolate 55 harboring GyrA Ser83-Leu and ParC Ser80-Leu mutation at pH 5.8; method in brief: as §1
Acinetobacter baumannii [33] = assay: Antimicrobial activity against Acinetobacter baumannii isolate 17 at pH 7.2; method in brief: as §3
Acinetobacter baumannii [34] = assay: Antimicrobial activity against Acinetobacter baumannii isolate 53 harboring GyrA Ser83-Leu and ParC Ser80-Leu mutation at pH 5.8; method in brief: as §1
Acinetobacter baumannii [35] = assay: Antimicrobial activity against Acinetobacter baumannii isolate 14 at pH 5.8; method in brief: as §2
Acinetobacter baumannii [36] = assay: Antimicrobial activity against Acinetobacter baumannii isolate 11 at pH 5.8; method in brief: as §2
Acinetobacter baumannii [37] = assay: Antimicrobial activity against Acinetobacter baumannii isolate 62 harboring GyrA Ser83-Leu and ParC Ser80-Leu mutation at pH 7.2; method in brief: as §4
Acinetobacter baumannii [38] = assay: Antimicrobial activity against Acinetobacter baumannii isolate 8 at pH 5.8; method in brief: as §5
Acinetobacter baumannii [39] = assay: Antimicrobial activity against Acinetobacter baumannii isolate 15 at pH 5.8; method in brief: as §2
Acinetobacter baumannii [40] = assay: Antimicrobial activity against Acinetobacter baumannii isolate 35 harboring GyrA Ser83-Leu mutation at pH 5.8; method in brief: as §1
Acinetobacter baumannii [41] = assay: Antimicrobial activity against Acinetobacter baumannii isolate 26 harboring GyrA Ser83-Leu mutation at pH 7.2; method in brief: as §3
Acinetobacter baumannii [42] = assay: Antimicrobial activity against Acinetobacter baumannii isolate 9 at pH 7.2; method in brief: as §4

With `O=C(O)c1cn(C2CC2)c2cc(N3CCNCC3)c(F)cc2c1=O` [CIPROFLOXACIN] the MIC (Acinetobacter baumannii [1]) was 16 µg/mL (≈ 48.3 µM), the MIC (Acinetobacter baumannii [2]) was 128 µg/mL (≈ 386 µM) and the MIC (Acinetobacter baumannii [3]) was 32 µg/mL (≈ 96.6 µM). It also gave an MIC (Acinetobacter baumannii [4]) of 4 µg/mL (≈ 12.1 µM), an MIC (Acinetobacter baumannii [5]) of 128 µg/mL (≈ 386 µM) and an MIC (Acinetobacter baumannii [6]) of 128 µg/mL (≈ 386 µM). The MIC (Acinetobacter baumannii [7]) was 16 µg/mL (≈ 48.3 µM), the MIC (Acinetobacter baumannii [8]) was 128 µg/mL (≈ 386 µM) and the MIC (Acinetobacter baumannii [9]) was 0.5 µg/mL (≈ 1.51 µM). For the same compound, the MIC (Acinetobacter baumannii [10]) was 2 µg/mL (≈ 6.04 µM), the MIC (Acinetobacter baumannii [11]) was over 128 µg/mL and the MIC (Acinetobacter baumannii [12]) was 0.5 µg/mL (≈ 1.51 µM). It also gave an MIC (Acinetobacter baumannii [13]) of 4 µg/mL (≈ 12.1 µM), an MIC (Acinetobacter baumannii [14]) of 128 µg/mL (≈ 386 µM) and an MIC (Acinetobacter baumannii [15]) of 8 µg/mL (≈ 24.1 µM). For the same compound, the MIC (Acinetobacter baumannii [16]) was 1 µg/mL (≈ 3.02 µM), the MIC (Acinetobacter baumannii [17]) was over 128 µg/mL and the MIC (Acinetobacter baumannii [18]) was over 128 µg/mL. For the same compound, the MIC (Acinetobacter baumannii [19]) was 128 µg/mL (≈ 386 µM), the MIC (Acinetobacter baumannii [20]) was 0.12 µg/mL (≈ 0.362 µM) and the MIC (Acinetobacter baumannii [21]) was 4 µg/mL (≈ 12.1 µM). The MIC (Acinetobacter baumannii [22]) was over 128 µg/mL, the MIC (Acinetobacter baumannii [23]) was 0.06 µg/mL (≈ 0.181 µM) and the MIC (Acinetobacter baumannii [24]) was over 128 µg/mL. The MIC (Acinetobacter baumannii [25]) was 4 µg/mL (≈ 12.1 µM), the MIC (Acinetobacter baumannii [26]) was 4 µg/mL (≈ 12.1 µM) and the MIC (Acinetobacter baumannii [27]) was over 128 µg/mL. For the same compound, the MIC (Acinetobacter baumannii [28]) was 32 µg/mL (≈ 96.6 µM), the MIC (Acinetobacter baumannii [29]) was 0.25 µg/mL (≈ 0.754 µM) and the MIC (Acinetobacter baumannii [30]) was 128 µg/mL (≈ 386 µM). The MIC (Acinetobacter baumannii [31]) was 32 µg/mL (≈ 96.6 µM), the MIC (Acinetobacter baumannii [32]) was over 128 µg/mL and the MIC (Acinetobacter baumannii [33]) was 1 µg/mL (≈ 3.02 µM). For the same compound, the MIC (Acinetobacter baumannii [34]) was over 128 µg/mL, the MIC (Acinetobacter baumannii [35]) was 4 µg/mL (≈ 12.1 µM) and the MIC (Acinetobacter baumannii [36]) was 4 µg/mL (≈ 12.1 µM). For the same compound, the MIC (Acinetobacter baumannii [37]) was 128 µg/mL (≈ 386 µM), the MIC (Acinetobacter baumannii [38]) was 2 µg/mL (≈ 6.04 µM) and the MIC (Acinetobacter baumannii [39]) was 4 µg/mL (≈ 12.1 µM). The MIC (Acinetobacter baumannii [40]) was 128 µg/mL (≈ 386 µM), the MIC (Acinetobacter baumannii [41]) was 4 µg/mL (≈ 12.1 µM) and the MIC (Acinetobacter baumannii [42]) was 0.25 µg/mL (≈ 0.754 µM).

— ChEMBL document CHEMBL1255410, “Activity of the investigational fluoroquinolone finafloxacin against ciprofloxacin-sensitive and -resistant Acinetobacter baumannii isolates” (2010)
